Assay results as given in ChEMBL document CHEMBL1629527, “In vitro antifungal activities of bis(alkylpyridinium)alkane compounds against pathogenic yeasts and molds” (Antimicrob Agents Chemother, 2010).

Assays:
[1] = test system: Fusarium solani; assay: Antifungal activity against Fusarium solani 04-203102 after 48 to 72 hrs; type: functional
Summary of the method: (§1)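 After the broth microdilution MIC read, suspension from every well without visible growth was plated onto Sabouraud dextrose agar and incubated at 35°C, up to 7 days for molds. MFC was taken as the lowest drug concentration with no colonies.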

[2] = test system: Cryptococcus neoformans; assay: Antifungal activity against Cryptococcus neoformans 05-202523 after 48 to 72 hrs; type: functional
Summary of the method: (§2)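 MFC: after the MIC read, 30-μl aliquots from each well without visible growth were plated onto Sabouraud dextrose agar and incubated at 35°C. Reading was at 48–72 h for yeasts and up to 7 days for molds. MFC was the lowest concentration with no colonies.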

[3] = test system: Lichtheimia corymbifera; assay: Antifungal activity against Absidia corymbifera 04-200170 after 24 to 72 hrs by broth microdilution method; type: functional
Summary of the method: (§3)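 Broth microdilution MIC per CLSI M27-A3 (yeasts) or M38-A2 (molds). RPMI 1640 with L-glutamine, without bicarbonate, buffered to pH 7.0 with 0.165 M MOPS. Final test range for the compounds was 0.175–87.5 μM. Incubation at 35°C with visual reading at 24–72 h. MIC was the lowest concentration giving 100% inhibition versus the growth control (azoles 50% or 100%, by organism). Each isolate was run in duplicate in two independent experiments.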

[4] = test system: Cunninghamella bertholletiae; assay: Antifungal activity against Cunninghamella bertholletiae 99-12187 after 48 to 72 hrs; type: functional; details: in the assay text read “for up to 7 days” for “after 48 to 72 hrs”; summary of the method: as §2
[5] = test system: Scedosporium apiospermum; assay: Antifungal activity against Scedosporium apiospermum 05-203100 after 24 to 72 hrs by broth microdilution method; type: functional
Summary of the method: (§4)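 Mold isolates subcultured on potato dextrose agar, then tested by CLSI M38-A2 broth microdilution in RPMI 1640 (L-glutamine, no bicarbonate) buffered to pH 7.0 with 0.165 M MOPS. Compounds were dissolved in water and tested at a final 0.175–87.5 μM. Plates were incubated at 35°C. MIC was read visually as the lowest concentration giving 100% inhibition versus the growth control. Each isolate was run in duplicate in two independent experiments.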

[6] = test system: Lomentospora prolificans; assay: Antifungal activity against Scedosporium prolificans 05-203060 after 24 to 72 hrs by broth microdilution method; type: functional; summary of the method: as §4
[7] = test system: Candida albicans; assay: Antifungal activity against Candida albicans ATCC 90028 after 24 to 72 hrs by broth microdilution method; type: functional; summary of the method: as §3
[8] = test system: Candida parapsilosis; assay: Antifungal activity against Candida parapsilosis ATCC 22019 after 24 to 72 hrs by broth microdilution method; type: functional; details: Lodderomyces parapsilosis; summary of the method: as §3
[9] = test system: Aspergillus fumigatus; assay: Antifungal activity against Aspergillus fumigatus ATCC 204305 after 48 to 72 hrs; type: functional
Summary of the method: (§5)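 CLSI M38-A2 broth microdilution for molds in RPMI 1640 with L-glutamine and no bicarbonate, buffered with 0.165 M MOPS to pH 7.0. Compounds were dissolved in water and tested at 0.175–87.5 μM final, 35°C, up to 7 days. MIC was read visually as 100% inhibition versus growth control. For MFC, clear wells were plated on SDA and the lowest concentration with no colonies taken. Each isolate was run in duplicate, two independent experiments.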

[10] = test system: Aspergillus fumigatus; assay: Antifungal activity against Aspergillus fumigatus ATCC 204305 after 24 to 72 hrs by broth microdilution method; type: functional; summary of the method: as §3
[11] = test system: Aspergillus terreus; assay: Antifungal activity against Aspergillus terreus 05-202844 after 48 to 72 hrs; type: functional; summary of the method: as §2
[12] = Antifungal activity against Exophiala jeanselmei 03-200268 after 24 to 72 hrs by broth microdilution method; type: functional; summary of the method: as §3
[13] = Antifungal activity against Paecilomyces lilacinus 05-200601 after 24 to 72 hrs by broth microdilution method; type: functional; details: Purpureocillium lilacinum; summary of the method: as §4
[14] = test system: Candida tropicalis; assay: Antifungal activity against Candida tropicalis 04-202361 after 24 to 72 hrs by broth microdilution method; type: functional; summary of the method: as §3
[15] = test system: Nakaseomyces glabratus; assay: Antifungal activity against Candida glabrata 04-202345 after 24 to 72 hrs by broth microdilution method; type: functional; summary of the method: as §3
[16] = test system: Cryptococcus neoformans; assay: Antifungal activity against Cryptococcus neoformans ATCC 90112 after 48 to 72 hrs; type: functional; summary of the method: as §2
[17] = test system: Cunninghamella bertholletiae; assay: Antifungal activity against Cunninghamella bertholletiae 99-12187 after 24 to 72 hrs by broth microdilution method; type: functional; summary of the method: as §3
[18] = test system: Rhizopus arrhizus; assay: Antifungal activity against Rhizopus oryzae 05-203111 after 24 to 72 hrs by broth microdilution method; type: functional; summary of the method: as §4
[19] = test system: Pichia kudriavzevii; assay: Antifungal activity against Candida krusei 04-202328 after 24 to 72 hrs by broth microdilution method; type: functional; summary of the method: as §3
[20] = test system: Pichia kudriavzevii; assay: Antifungal activity against Candida krusei ATCC 6258 after 24 to 72 hrs by broth microdilution method; type: functional; summary of the method: as §3
[21] = test system: Cryptococcus gattii species complex; assay: Antifungal activity against Cryptococcus gattii 05-200122 after 24 to 72 hrs by broth microdilution method; type: functional, Cryptococcus bacillisporus; summary of the method: as §3
[22] = test system: Candida parapsilosis; assay: Antifungal activity against Candida parapsilosis 04-202398 after 48 to 72 hrs; type: functional; details: Lodderomyces parapsilosis
Summary of the method: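 CLSI M27-A3 broth microdilution for yeasts in RPMI 1640 with L-glutamine and no bicarbonate, buffered with 0.165 M MOPS to pH 7.0. Compounds were dissolved in water and tested at 0.175–87.5 μM final, 35°C. MIC was read visually at 24–72 h as 100% inhibition versus growth control. For MFC, 30 μl from clear wells went onto SDA at 35°C for 48–72 h, reading the lowest concentration without colonies. Duplicates, two independent runs.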

[23] = test system: Fusarium solani; assay: Antifungal activity against Fusarium solani 04-203102 after 24 to 72 hrs by broth microdilution method; type: functional; summary of the method: as §4
[24] = test system: Aspergillus fumigatus; assay: Antifungal activity against Aspergillus fumigatus 05-203114 after 24 to 72 hrs by broth microdilution method; type: functional; summary of the method: as §3
[25] = test system: Exophiala spinifera; assay: Antifungal activity against Exophiala spinifera 03-200803 after 24 to 72 hrs by broth microdilution method; type: functional; summary of the method: as §4
[26] = test system: Cryptococcus neoformans; assay: Antifungal activity against Cryptococcus neoformans 05-202523 after 24 to 72 hrs by broth microdilution method; type: functional; summary of the method: as §3
[27] = test system: Candida parapsilosis; assay: Antifungal activity against Candida parapsilosis 04-202398 after 24 to 72 hrs by broth microdilution method; type: functional; details: Lodderomyces parapsilosis; summary of the method: as §3
[28] = test system: Lichtheimia corymbifera; assay: Antifungal activity against Absidia corymbifera 04-200170 after 48 to 72 hrs; type: functional; summary of the method: as §5
[29] = test system: Candida albicans; assay: Antifungal activity against Candida albicans ATCC 10231 after 24 to 72 hrs by broth microdilution method; type: functional; summary of the method: as §3
[30] = test system: Aspergillus terreus; assay: Antifungal activity against Aspergillus terreus 05-202844 after 24 to 72 hrs by broth microdilution method; type: functional; summary of the method: as §3
[31] = test system: Aspergillus flavus; assay: Antifungal activity against Aspergillus flavus ATCC 204304 after 48 to 72 hrs; type: functional; summary of the method: as §2
[32] = test system: Aspergillus fumigatus; assay: Antifungal activity against Aspergillus fumigatus 05-203114 after 48 to 72 hrs; type: functional; summary of the method: as §5
[33] = test system: Aspergillus flavus; assay: Antifungal activity against Aspergillus flavus 05-203758 after 24 to 72 hrs by broth microdilution method; type: functional; summary of the method: as §3
[34] = test system: Aspergillus flavus; assay: Antifungal activity against Aspergillus flavus ATCC 204304 after 24 to 72 hrs by broth microdilution method; type: functional; summary of the method: as §3
[35] = test system: Cryptococcus neoformans; assay: Antifungal activity against Cryptococcus neoformans ATCC 90112 after 24 to 72 hrs by broth microdilution method; type: functional; summary of the method: as §3
[36] = test system: Scedosporium apiospermum; assay: Antifungal activity against Scedosporium apiospermum 05-203100 after 48 to 72 hrs; type: functional; details: in the assay text read “for up to 7 days” for “after 48 to 72 hrs”; summary of the method: as §1
[37] = test system: Rhizopus arrhizus; assay: Antifungal activity against Rhizopus oryzae 05-203111 after 48 to 72 hrs; type: functional; summary of the method: as §1
[38] = test system: Lomentospora prolificans; assay: Antifungal activity against Scedosporium prolificans 05-203060 after 48 to 72 hrs; type: functional; summary of the method: as §5
[39] = Antifungal activity against Exophiala jeanselmei 03-200268 after 48 to 72 hrs; type: functional; summary of the method: as §5
[40] = test system: Candida parapsilosis; assay: Antifungal activity against Candida parapsilosis ATCC 22019 after 48 to 72 hrs; type: functional; details: Lodderomyces parapsilosis; summary of the method: as §2
[41] = test system: Nakaseomyces glabratus; assay: Antifungal activity against Candida glabrata 04-202345 after 48 to 72 hrs; type: functional; summary of the method: as §2

| Structure (SMILES) | MFC [2] | MIC [3] | MIC [5] | MIC [6] | MIC [7] | MIC [8] | MIC [10] | MIC [12] | MIC [13] | MIC [14] | MIC [15] | MIC [17] | MIC [18] | MIC [19] | MIC [20] | MIC [21] | MIC [23] | MIC [24] | MIC [25] | MIC [26] | also measured |
| --- | --- | --- | --- | --- | --- | --- | --- | --- | --- | --- | --- | --- | --- | --- | --- | --- | --- | --- | --- | --- | --- |
| CCCCC(CCCC)c1cc[n+](CCCCCCCCCCCC[n+]2ccc(C(CCCC)CCCC)c(C)c2)cc1C.[Cl-].[Cl-] | 7.5 µg/mL | 29.8 µg/mL | 1.86 µg/mL | 3.7 µg/mL | 1.86 µg/mL | 1.86 µg/mL | 14.9 µg/mL | 3.7 µg/mL | 59.7 µg/mL | 1.86 µg/mL | 1.86 µg/mL | 14.9 µg/mL | 3.7 µg/mL | 3.7 µg/mL | 3.7 µg/mL | 1.86 µg/mL | 29.8 µg/mL | 14.9 µg/mL | 1.86 µg/mL | 3.7 µg/mL | MFC [1]: 59.7 µg/mL; MFC [4]: 29.8 µg/mL; MFC [9]: 29.8 µg/mL; MFC [11]: 14.9 µg/mL; MFC [16]: 3.7 µg/mL; MFC [22]: 29.8 µg/mL; MIC [27]: 14.9 µg/mL; MFC [28]: 59.7 µg/mL; MIC [29]: 1.86 µg/mL; MIC [30]: 3.7 µg/mL; MFC [31]: 59.7 µg/mL; MFC [32]: 59.7 µg/mL; MIC [33]: 59.7 µg/mL; MIC [34]: 14.9 µg/mL; MIC [35]: 1.86 µg/mL |
| CC(C)(C)CCc1cc[n+](CCCCCCCCCCCC[n+]2ccc(CCC(C)(C)C)cc2)cc1.[Cl-].[Cl-] | 50.7 µg/mL | > 50.7 µg/mL | 6.3 µg/mL | 1.58 µg/mL | 3.2 µg/mL | 1.58 µg/mL | > 50.7 µg/mL | 1.58 µg/mL | > 50.7 µg/mL | 1.58 µg/mL | 0.79 µg/mL | > 50.7 µg/mL | 6.3 µg/mL | 25.3 µg/mL | 25.3 µg/mL | 1.58 µg/mL | > 50.7 µg/mL | > 50.7 µg/mL | 0.79 µg/mL | 25.3 µg/mL | MFC [36]: 12.7 µg/mL; MFC [37]: 25.3 µg/mL; MFC [38]: 12.7 µg/mL; MIC [27]: 50.7 µg/mL; MFC [39]: 3.2 µg/mL; MIC [29]: 3.2 µg/mL; MFC [40]: 3.2 µg/mL; MIC [30]: 50.7 µg/mL; MIC [33]: > 50.7 µg/mL; MIC [34]: > 50.7 µg/mL; MIC [35]: 1.58 µg/mL; MFC [41]: 1.58 µg/mL |
